Experimental data reported in ChEMBL document CHEMBL4689842, “EUbOPEN Chemogenomics Library wave 1” (2021).

Test system: Fibroblast
Assay: Multiplex assay against human fibroblast
Type: toxicity, cell-based
Procedure, shortened: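 Tubulin, mitochondrial-mass and membrane-permeability phenotypes are per cents of healthy-nucleus cells. Cells were gated by CellPathfinder machine learning into Hoechst high-intensity objects or normal cells, normal cells into healthy, pyknosed or fragmented nuclei, and pyknosed cells into mitotic or apoptotic. Before that, live cells stained at seeding with Hoechst33342, BioTracker Green Microtubule Cytoskeleton Dye, MitoTracker Red and Annexin V Alexa Fluor 680 were imaged on a CQ1 microscope at 37°C and 5% CO2 after compound addition.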

[1] = 12 h, 1 µM, compound concentration 1 uM, replicate 1
[2] = 12 h, 1 µM, compound concentration 1 uM, replicate 2
[3] = 12 h, 10 µM, compound concentration 10 uM, replicate 1
[4] = 12 h, 10 µM, compound concentration 10 uM, replicate 2
[5] = 24 h, 1 µM, compound concentration 1 uM, replicate 1
[6] = 24 h, 1 µM, compound concentration 1 uM, replicate 2
[7] = 24 h, 10 µM, compound concentration 10 uM, replicate 1
[8] = 24 h, 10 µM, compound concentration 10 uM, replicate 2
[9] = 48 h, 1 µM, compound concentration 1 uM, replicate 1
[10] = 48 h, 1 µM, compound concentration 1 uM, replicate 2
[11] = 48 h, 10 µM, compound concentration 10 uM, replicate 1
[12] = 48 h, 10 µM, compound concentration 10 uM, replicate 2

## CNC(=O)c1cc(Oc2ccc(NC(=O)Nc3cc(C(C)(C)C)nn3-c3ccc4ncccc4c3)c(F)c2)ccn1 [REBASTINIB]
[1]
  Population Apoptotic (%): 90%
  Population Fragmented Nuclei (%): 24%
  Population Healthy Nuclei (%): 66%
  Population Hoechst High Intensity Objects (%): 10%
  Population Membrane Permeable-Phenotype (%): 4%
  Population Mitochondria Different-Phenotype (%): 2%
  Population Mitotic Cells (%): 10%
  Population Normal (%): 89%
  Population Pyknosed Nuclei (%): 9%
  Population Tubulin-Different-Phenotype (%): 4%
  Total Cell Count: 237
[2]
  Population Apoptotic (%): 40%
  Population Fragmented Nuclei (%): 56%
  Population Healthy Nuclei (%): 32%
  Population Hoechst High Intensity Objects (%): 38%
  Population Membrane Permeable-Phenotype (%): 26%
  Population Mitochondria Different-Phenotype (%): 6%
  Population Mitotic Cells (%): 60%
  Population Normal (%): 61%
  Population Pyknosed Nuclei (%): 10%
  Population Tubulin-Different-Phenotype (%): 26%
  Total Cell Count: 75
[3]
  Population Apoptotic (%): 59%
  Population Fragmented Nuclei (%): 20%
  Population Healthy Nuclei (%): 59%
  Population Hoechst High Intensity Objects (%): 8%
  Population Membrane Permeable-Phenotype (%): 10%
  Population Mitochondria Different-Phenotype (%): 16%
  Population Mitotic Cells (%): 40%
  Population Normal (%): 91%
  Population Pyknosed Nuclei (%): 19%
  Population Tubulin-Different-Phenotype (%): 44%
  Total Cell Count: 238
[4]
  Population Apoptotic (%): 85%
  Population Fragmented Nuclei (%): 54%
  Population Healthy Nuclei (%): 24%
  Population Hoechst High Intensity Objects (%): 45%
  Population Membrane Permeable-Phenotype (%): 0%
  Population Mitochondria Different-Phenotype (%): 37%
  Population Mitotic Cells (%): 14%
  Population Normal (%): 55%
  Population Pyknosed Nuclei (%): 21%
  Population Tubulin-Different-Phenotype (%): 50%
  Total Cell Count: 60
[5]
  Population Apoptotic (%): 83%
  Population Fragmented Nuclei (%): 24%
  Population Healthy Nuclei (%): 64%
  Population Hoechst High Intensity Objects (%): 12%
  Population Membrane Permeable-Phenotype (%): 2%
  Population Mitochondria Different-Phenotype (%): 2%
  Population Mitotic Cells (%): 16%
  Population Normal (%): 87%
  Population Pyknosed Nuclei (%): 11%
  Population Tubulin-Different-Phenotype (%): 3%
  Total Cell Count: 239
[6]
  Population Apoptotic (%): 33%
  Population Fragmented Nuclei (%): 56%
  Population Healthy Nuclei (%): 37%
  Population Hoechst High Intensity Objects (%): 30%
  Population Membrane Permeable-Phenotype (%): 5%
  Population Mitochondria Different-Phenotype (%): 10%
  Population Mitotic Cells (%): 66%
  Population Normal (%): 69%
  Population Pyknosed Nuclei (%): 5%
  Population Tubulin-Different-Phenotype (%): 31%
  Total Cell Count: 73
[7]
  Population Apoptotic (%): 52%
  Population Fragmented Nuclei (%): 24%
  Population Healthy Nuclei (%): 57%
  Population Hoechst High Intensity Objects (%): 14%
  Population Membrane Permeable-Phenotype (%): 4%
  Population Mitochondria Different-Phenotype (%): 28%
  Population Mitotic Cells (%): 47%
  Population Normal (%): 85%
  Population Pyknosed Nuclei (%): 17%
  Population Tubulin-Different-Phenotype (%): 54%
  Total Cell Count: 229
[8]
  Population Apoptotic (%): 70%
  Population Fragmented Nuclei (%): 52%
  Population Healthy Nuclei (%): 22%
  Population Hoechst High Intensity Objects (%): 33%
  Population Membrane Permeable-Phenotype (%): 33%
  Population Mitochondria Different-Phenotype (%): 44%
  Population Mitotic Cells (%): 30%
  Population Normal (%): 66%
  Population Pyknosed Nuclei (%): 25%
  Population Tubulin-Different-Phenotype (%): 44%
  Total Cell Count: 60

## CCCn1c(=O)c2[nH]c(C34CC5CC(CC3C5)C4)nc2n(CCC)c1=O [ROLOFYLLINE]
[1]
  Population Apoptotic (%): 67%
  Population Fragmented Nuclei (%): 13%
  Population Healthy Nuclei (%): 55%
  Population Hoechst High Intensity Objects (%): 9%
  Population Membrane Permeable-Phenotype (%): 24%
  Population Mitochondria Different-Phenotype (%): 10%
  Population Mitotic Cells (%): 32%
  Population Normal (%): 90%
  Population Pyknosed Nuclei (%): 31%
  Population Tubulin-Different-Phenotype (%): 63%
  Total Cell Count: 98
[2]
  Population Apoptotic (%): 71%
  Population Fragmented Nuclei (%): 4%
  Population Healthy Nuclei (%): 88%
  Population Hoechst High Intensity Objects (%): 3%
  Population Membrane Permeable-Phenotype (%): 12%
  Population Mitochondria Different-Phenotype (%): 15%
  Population Mitotic Cells (%): 28%
  Population Normal (%): 96%
  Population Pyknosed Nuclei (%): 7%
  Population Tubulin-Different-Phenotype (%): 20%
  Total Cell Count: 81
[3]
  Population Apoptotic (%): 46%
  Population Fragmented Nuclei (%): 13%
  Population Healthy Nuclei (%): 42%
  Population Hoechst High Intensity Objects (%): 13%
  Population Membrane Permeable-Phenotype (%): 23%
  Population Mitochondria Different-Phenotype (%): 37%
  Population Mitotic Cells (%): 53%
  Population Normal (%): 86%
  Population Pyknosed Nuclei (%): 43%
  Population Tubulin-Different-Phenotype (%): 88%
  Total Cell Count: 137
[4]
  Population Apoptotic (%): 55%
  Population Healthy Nuclei (%): 74%
  Population Hoechst High Intensity Objects (%): 3%
  Population Membrane Permeable-Phenotype (%): 46%
  Population Mitochondria Different-Phenotype (%): 73%
  Population Mitotic Cells (%): 44%
  Population Normal (%): 96%
  Population Pyknosed Nuclei (%): 12%
  Population Tubulin-Different-Phenotype (%): 100%
  Total Cell Count: 99
[5]
  Population Apoptotic (%): 31%
  Population Fragmented Nuclei (%): 20%
  Population Healthy Nuclei (%): 56%
  Population Hoechst High Intensity Objects (%): 13%
  Population Membrane Permeable-Phenotype (%): 39%
  Population Mitochondria Different-Phenotype (%): 9%
  Population Mitotic Cells (%): 68%
  Population Normal (%): 86%
  Population Pyknosed Nuclei (%): 23%
  Population Tubulin-Different-Phenotype (%): 73%
  Total Cell Count: 109
[6]
  Population Apoptotic (%): 40%
  Population Fragmented Nuclei (%): 7%
  Population Healthy Nuclei (%): 88%
  Population Hoechst High Intensity Objects (%): 5%
  Population Membrane Permeable-Phenotype (%): 6%
  Population Mitochondria Different-Phenotype (%): 11%
  Population Mitotic Cells (%): 60%
  Population Normal (%): 94%
  Population Pyknosed Nuclei (%): 4%
  Population Tubulin-Different-Phenotype (%): 15%
  Total Cell Count: 83
[7]
  Population Apoptotic (%): 36%
  Population Fragmented Nuclei (%): 17%
  Population Healthy Nuclei (%): 43%
  Population Hoechst High Intensity Objects (%): 13%
  Population Membrane Permeable-Phenotype (%): 31%
  Population Mitochondria Different-Phenotype (%): 39%
  Population Mitotic Cells (%): 63%
  Population Normal (%): 86%
  Population Pyknosed Nuclei (%): 39%
  Population Tubulin-Different-Phenotype (%): 87%
  Total Cell Count: 128
[8]
  Population Apoptotic (%): 56%
  Population Fragmented Nuclei (%): 9%
  Population Healthy Nuclei (%): 58%
  Population Hoechst High Intensity Objects (%): 5%
  Population Membrane Permeable-Phenotype (%): 41%
  Population Mitochondria Different-Phenotype (%): 81%
  Population Mitotic Cells (%): 43%
  Population Normal (%): 94%
  Population Pyknosed Nuclei (%): 31%
  Population Tubulin-Different-Phenotype (%): 100%
  Total Cell Count: 120
[9]
  Population Apoptotic (%): 31%
  Population Fragmented Nuclei (%): 28%
  Population Healthy Nuclei (%): 55%
  Population Hoechst High Intensity Objects (%): 14%
  Population Membrane Permeable-Phenotype (%): 23%
  Population Mitochondria Different-Phenotype (%): 3%
  Population Mitotic Cells (%): 68%
  Population Normal (%): 85%
  Population Pyknosed Nuclei (%): 15%
  Population Tubulin-Different-Phenotype (%): 58%
  Total Cell Count: 118
[10]
  Population Apoptotic (%): 0%
  Population Fragmented Nuclei (%): 25%
  Population Healthy Nuclei (%): 73%
  Population Hoechst High Intensity Objects (%): 13%
  Population Membrane Permeable-Phenotype (%): 34%
  Population Mitochondria Different-Phenotype (%): 5%
  Population Mitotic Cells (%): 100%
  Population Normal (%): 86%
  Population Pyknosed Nuclei (%): 1%
  Population Tubulin-Different-Phenotype (%): 70%
  Total Cell Count: 87
[11]
  Population Apoptotic (%): 62%
  Population Fragmented Nuclei (%): 31%
  Population Healthy Nuclei (%): 46%
  Population Hoechst High Intensity Objects (%): 17%
  Population Membrane Permeable-Phenotype (%): 26%
  Population Mitochondria Different-Phenotype (%): 51%
  Population Mitotic Cells (%): 37%
  Population Normal (%): 82%
  Population Pyknosed Nuclei (%): 21%
  Population Tubulin-Different-Phenotype (%): 86%
  Total Cell Count: 134
[12]
  Population Apoptotic (%): 50%
  Population Fragmented Nuclei (%): 37%
  Population Healthy Nuclei (%): 57%
  Population Hoechst High Intensity Objects (%): 50%
  Population Membrane Permeable-Phenotype (%): 21%
  Population Mitochondria Different-Phenotype (%): 34%
  Population Mitotic Cells (%): 50%
  Population Normal (%): 50%
  Population Pyknosed Nuclei (%): 5%
  Population Tubulin-Different-Phenotype (%): 82%
  Total Cell Count: 160
